The source made the active and inactive calls. The calls are words filed in the database; no cut-off is given here.
Assays:
[1] = molecular target: T1, Hepatocyte growth factor receptor (Homo sapiens, UniProt P08581); test: Inhibition of purified recombinant c-Met after 60 mins by ELISA
[2] = molecular target: Hepatocyte growth factor receptor (Mus musculus) (UniProt P16056); test: Inhibition of TPR-MET autophosphorylation in mouse NIH3T3 cells after 4 hrs by Western blotting; format: cell-based
Chain of Hepatocyte growth factor receptor (Mus musculus) (P16056 whole entry): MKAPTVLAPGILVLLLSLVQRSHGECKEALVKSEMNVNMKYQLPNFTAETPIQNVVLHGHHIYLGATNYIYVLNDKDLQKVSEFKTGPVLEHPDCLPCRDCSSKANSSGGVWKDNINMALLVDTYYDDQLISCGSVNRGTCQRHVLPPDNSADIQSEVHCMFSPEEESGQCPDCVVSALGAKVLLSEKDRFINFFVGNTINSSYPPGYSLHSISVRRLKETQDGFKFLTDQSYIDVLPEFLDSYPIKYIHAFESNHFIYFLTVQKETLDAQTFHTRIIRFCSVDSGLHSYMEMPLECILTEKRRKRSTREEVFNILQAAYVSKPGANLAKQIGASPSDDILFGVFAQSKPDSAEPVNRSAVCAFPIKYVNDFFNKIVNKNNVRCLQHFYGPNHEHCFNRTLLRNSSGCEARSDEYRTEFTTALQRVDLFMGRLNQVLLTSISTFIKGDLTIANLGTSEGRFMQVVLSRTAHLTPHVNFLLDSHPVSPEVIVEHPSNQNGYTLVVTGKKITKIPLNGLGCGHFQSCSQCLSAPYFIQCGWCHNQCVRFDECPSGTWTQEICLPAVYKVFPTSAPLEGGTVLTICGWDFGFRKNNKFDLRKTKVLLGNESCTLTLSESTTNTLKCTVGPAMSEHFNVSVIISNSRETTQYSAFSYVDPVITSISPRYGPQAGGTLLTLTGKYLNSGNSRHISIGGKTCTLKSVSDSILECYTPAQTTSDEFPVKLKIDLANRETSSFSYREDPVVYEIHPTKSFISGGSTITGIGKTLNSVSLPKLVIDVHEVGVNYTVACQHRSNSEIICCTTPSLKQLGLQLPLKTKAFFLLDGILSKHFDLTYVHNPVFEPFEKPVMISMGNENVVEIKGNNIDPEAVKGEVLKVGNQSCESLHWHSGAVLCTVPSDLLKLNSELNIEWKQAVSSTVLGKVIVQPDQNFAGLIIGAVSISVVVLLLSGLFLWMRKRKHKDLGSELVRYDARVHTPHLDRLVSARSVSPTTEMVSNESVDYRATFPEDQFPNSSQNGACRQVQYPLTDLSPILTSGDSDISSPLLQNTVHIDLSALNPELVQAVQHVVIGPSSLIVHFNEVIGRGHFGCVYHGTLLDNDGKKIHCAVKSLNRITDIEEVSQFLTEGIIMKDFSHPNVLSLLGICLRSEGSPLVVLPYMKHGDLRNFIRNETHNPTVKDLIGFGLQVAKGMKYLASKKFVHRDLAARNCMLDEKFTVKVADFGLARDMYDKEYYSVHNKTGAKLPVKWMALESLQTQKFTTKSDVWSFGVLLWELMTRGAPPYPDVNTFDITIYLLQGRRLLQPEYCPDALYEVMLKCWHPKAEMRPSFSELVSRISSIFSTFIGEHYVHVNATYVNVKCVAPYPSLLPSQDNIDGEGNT
Method in brief: (§1)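 Exponentially growing cells were treated with compound for 4 h at 37 °C and lysed in SDS sample buffer. Lysates were run on 10% SDS-PAGE and blotted to nitrocellulose. Blots were probed for phospho-c-Met and total c-Met, with GAPDH as loading control, and detected by ECL.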

[3] = molecular target: Hepatocyte growth factor receptor (Mus musculus) (UniProt P16056); test: Inhibition of TPR-MET autophosphorylation in mouse BaF3 cells after 4 hrs by Western blotting; format: cell-based; method in brief: as §1
[4] = tested on: BaF3; test: Antiproliferative activity against mouse BAF3 cells expressing TPR-Met after 72 hrs in absence of IL-3; format: functional, cell-based; conditions: BaF3, 72 h
Method in brief: (§2)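 Cells were seeded and exposed next day to a range of compound concentrations for 72 h. Proliferation was read by sulforhodamine B or MTT assay, and IC50 derived.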

[5] = tested on: NIH3T3; test: Antiproliferative activity against mouse NIH/3T3 cells after 72 hrs; format: functional, cell-based; conditions: NIH3T3, 72 h; method in brief: as §2
[6] = Clearance in mouse at 10 mg/kg, iv; format: ADME, organism-based; parameters: dose 10 mg/kg, route intravenous; conditions: in vivo
Method in brief: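 Single iv dose of 10 mg/kg to mice, vehicle DMSO/Tween 80/normal saline. Clearance and half-life were derived from plasma concentration-time data. Average of three runs.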

[7] = Cmax in mouse at 20 mg/kg, po; format: ADME, organism-based; parameters: dose 20 mg/kg, route oral; conditions: in vivo
Method in brief: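 Oral 20 mg/kg single dose to mice, vehicle DMSO/Tween 80/normal saline. Cmax was read from the plasma concentration-time profile. Average of three runs.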

[8] = Tmax in mouse at 20 mg/kg, po; format: ADME, organism-based; parameters: dose 20 mg/kg, route oral; conditions: in vivo
[9] = AUC (0 to infinity) in mouse at 20 mg/kg, po; format: ADME, organism-based; parameters: dose 20 mg/kg, route oral, time infinity; conditions: plasma
Method in brief: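 Mice dosed orally at 20 mg/kg in DMSO/Tween 80/normal saline vehicle; plasma concentration-time profile used to derive AUC0-∞. Values are the average of three runs.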

[10] = molecular target: Vascular endothelial growth factor receptor 1 (Homo sapiens, UniProt P17948); test: Inhibition of Flt-1
Method in brief: (§3)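 ELISA on plates precoated with 20 μg/mL poly(Glu,Tyr) 4:1. Buffer: 10 μM ATP, 50 mM HEPES pH 7.4, 50 mM MgCl2, 0.5 mM MnCl2, 0.2 mM Na3VO4, 1 mM DTT, compound in 1% DMSO. Purified kinase was added and incubated 60 min at 37 °C. Phosphotyrosine was detected with PY99 then HRP anti-mouse IgG, o-phenylenediamine, A490. IC50 was taken from inhibition curves.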

[11] = molecular target: Vascular endothelial growth factor receptor 2 (Homo sapiens, UniProt P35968); test: Inhibition of KDR; method in brief: as §3
[12] = molecular target: Mast/stem cell growth factor receptor Kit (Homo sapiens, UniProt P10721); test: Inhibition of c-Kit; method in brief: as §3
[13] = molecular target: Proto-oncogene tyrosine-protein kinase receptor Ret (Homo sapiens, UniProt P07949); test: Inhibition of RET
Chain of Proto-oncogene tyrosine-protein kinase receptor Ret (P07949 whole entry): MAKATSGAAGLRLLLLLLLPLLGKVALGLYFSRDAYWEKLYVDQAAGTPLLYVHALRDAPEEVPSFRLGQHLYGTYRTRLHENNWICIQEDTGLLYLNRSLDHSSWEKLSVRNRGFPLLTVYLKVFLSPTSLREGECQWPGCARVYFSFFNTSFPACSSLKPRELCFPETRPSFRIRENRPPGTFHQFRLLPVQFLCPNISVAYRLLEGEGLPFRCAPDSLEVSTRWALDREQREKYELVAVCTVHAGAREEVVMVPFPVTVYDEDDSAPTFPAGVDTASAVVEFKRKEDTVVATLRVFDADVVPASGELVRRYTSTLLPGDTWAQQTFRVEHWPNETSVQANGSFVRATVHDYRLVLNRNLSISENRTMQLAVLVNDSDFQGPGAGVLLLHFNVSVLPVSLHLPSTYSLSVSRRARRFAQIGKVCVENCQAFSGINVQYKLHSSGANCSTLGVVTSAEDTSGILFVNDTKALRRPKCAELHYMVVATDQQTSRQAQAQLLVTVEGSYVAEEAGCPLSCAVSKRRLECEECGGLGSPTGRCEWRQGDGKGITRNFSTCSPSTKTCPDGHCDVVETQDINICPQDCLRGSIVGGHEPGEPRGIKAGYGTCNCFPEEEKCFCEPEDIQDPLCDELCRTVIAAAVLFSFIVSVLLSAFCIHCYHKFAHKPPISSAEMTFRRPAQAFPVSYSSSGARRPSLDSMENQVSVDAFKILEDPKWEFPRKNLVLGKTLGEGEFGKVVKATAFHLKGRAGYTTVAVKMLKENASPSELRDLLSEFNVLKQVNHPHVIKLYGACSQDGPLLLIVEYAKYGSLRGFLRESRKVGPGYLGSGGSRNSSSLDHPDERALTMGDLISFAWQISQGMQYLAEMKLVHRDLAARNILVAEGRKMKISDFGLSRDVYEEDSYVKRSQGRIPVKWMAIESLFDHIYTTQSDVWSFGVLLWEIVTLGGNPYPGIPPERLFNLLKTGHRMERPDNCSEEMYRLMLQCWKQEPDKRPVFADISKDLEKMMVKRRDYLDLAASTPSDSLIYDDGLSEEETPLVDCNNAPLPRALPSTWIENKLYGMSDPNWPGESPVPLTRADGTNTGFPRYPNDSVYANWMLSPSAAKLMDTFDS

[14] = molecular target: Receptor tyrosine-protein kinase erbB-2 (Homo sapiens, UniProt P04626); test: Inhibition of ErbB2; method in brief: as §3
[15] = molecular target: Tyrosine-protein kinase ABL1 (Homo sapiens, UniProt P00519); test: Inhibition of Abl; method in brief: as §3
[16] = molecular target: Ephrin type-A receptor 2 (Homo sapiens, UniProt P29317); test: Inhibition of EPH-A2; method in brief: as §3
Chain of Ephrin type-A receptor 2 (P29317 whole entry): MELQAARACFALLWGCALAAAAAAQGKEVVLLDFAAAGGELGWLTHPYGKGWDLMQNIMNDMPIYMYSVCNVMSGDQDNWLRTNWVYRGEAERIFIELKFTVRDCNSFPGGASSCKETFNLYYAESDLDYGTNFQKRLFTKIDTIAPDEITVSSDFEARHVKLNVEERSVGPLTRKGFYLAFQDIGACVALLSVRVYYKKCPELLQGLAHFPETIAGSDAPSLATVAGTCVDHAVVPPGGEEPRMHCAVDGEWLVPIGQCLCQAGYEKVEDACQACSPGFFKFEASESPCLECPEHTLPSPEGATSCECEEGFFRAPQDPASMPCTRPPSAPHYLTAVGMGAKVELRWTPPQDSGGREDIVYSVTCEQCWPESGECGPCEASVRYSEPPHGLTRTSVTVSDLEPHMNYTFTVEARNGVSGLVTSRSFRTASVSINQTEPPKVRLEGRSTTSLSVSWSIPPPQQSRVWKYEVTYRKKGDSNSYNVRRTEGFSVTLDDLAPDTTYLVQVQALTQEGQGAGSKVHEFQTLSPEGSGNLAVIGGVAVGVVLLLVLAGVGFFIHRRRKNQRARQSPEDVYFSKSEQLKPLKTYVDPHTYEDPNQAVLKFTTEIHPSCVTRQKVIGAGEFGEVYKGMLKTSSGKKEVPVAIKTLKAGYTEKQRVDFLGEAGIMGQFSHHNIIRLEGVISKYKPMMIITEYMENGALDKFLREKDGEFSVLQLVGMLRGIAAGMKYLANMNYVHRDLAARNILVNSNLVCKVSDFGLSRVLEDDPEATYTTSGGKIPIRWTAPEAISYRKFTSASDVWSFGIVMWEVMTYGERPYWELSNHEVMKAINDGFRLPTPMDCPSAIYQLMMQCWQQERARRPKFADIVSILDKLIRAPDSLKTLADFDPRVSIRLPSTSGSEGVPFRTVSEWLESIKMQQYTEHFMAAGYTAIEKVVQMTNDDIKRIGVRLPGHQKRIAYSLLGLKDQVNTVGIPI

[17] = molecular target: T1, Hepatocyte growth factor receptor; test: Inhibition of c-Met phosphorylation in human H1993 cells at 0.1 to 3 uM after 4 hrs by Western blotting; format: cell-based; method in brief: as §1
[18] = molecular target: T1, Hepatocyte growth factor receptor; test: Inhibition of c-Met phosphorylation in human H1993 cells at 0.5 uM after 4 hrs by Western blotting; format: cell-based; method in brief: as §1
[19] = molecular target: T1, Hepatocyte growth factor receptor; test: Inhibition of c-Met in human H1993 cells assessed as ERK1/2 phosphorylation at 0.1 to 3 uM after 4 hrs by Western blotting; format: cell-based
Method in brief: (§4)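 Exponentially growing cells were exposed to compound for 4 h at 37 °C and lysed in SDS sample buffer. Lysates were resolved on 10% SDS-PAGE and blotted. Blots were probed for phospho- and total ERK1/2 and AKT, with GAPDH loading control, and detected by ECL.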

[20] = molecular target: T1, Hepatocyte growth factor receptor; test: Inhibition of c-Met in human MKN45 cells assessed as AKT phosphorylation at 0.1 to 3 uM after 4 hrs by Western blotting; format: cell-based; conditions: MKN-45; method in brief: as §4
[21] = molecular target: T1, Hepatocyte growth factor receptor; test: Inhibition of c-Met in human H1993 cells assessed as AKT phosphorylation at 0.1 to 3 uM after 4 hrs by Western blotting; format: cell-based; method in brief: as §4
[22] = molecular target: Hepatocyte growth factor receptor (Mus musculus) (UniProt P16056); test: Inhibition of TPR-c-Met phosphorylation expressed in mouse […] cells at 0.1 to 3 uM after 4 hrs by Western blotting; format: cell-based; method in brief: as §1
[23] = molecular target: Hepatocyte growth factor receptor (Mus musculus) (UniProt P16056); test: Inhibition of TPR-c-Met phosphorylation expressed in mouse BAF3 cells assessed as AKT phosphorylation at 0.1 to 3 uM after 4 hrs by Western blotting; format: cell-based; method in brief: as §4
[24] = tested on: MKN-45; test: Antiproliferative activity against human MKN45 cells after 72 hrs; conditions: MKN-45, 72 h
[25] = tested on: SNU1; test: Antiproliferative activity against human SNU1 cells after 72 hrs; conditions: SNU1, 72 h
[26] = tested on: NCI-H441; test: Antiproliferative activity against human NCI-H441 cells after 72 hrs; conditions: NCI-H441, 72 h
[27] = tested on: MDA-MB-231; test: Antiproliferative activity against human MDA-MB-231 cells after 72 hrs; conditions: MDA-MB-231, 72 h
[28] = tested on: MCF7; test: Antiproliferative activity against human MCF7 cells after 72 hrs; conditions: MCF7, 72 h
[29] = tested on: NIH3T3; test: Antitumor activity against mouse NIH/3T3 cells expressing TPR-Met xenografted in nude mouse assessed as tumor growth inhibition at 100 mg/kg, ip qd for 14 days relative to control; format: functional; conditions: 336 h, route intraperitoneal
Method in brief: (§5)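 Tumor cells, (5-10)×10^6, were implanted sc in nude mice and grown to 700-800 mm3. Tumors were cut into 1 mm3 fragments and trocar-transplanted sc. At 100-150 mm3, mice were randomized (n = 6) to vehicle or ip dosing daily. Volumes were measured twice weekly by caliper, TV = length×width²/2. % inhibition used final-day versus day-1 change against vehicle, with Student's t test.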

[30] = Antitumor activity against human U87MG cells xenografted in nude mouse assessed as tumor growth inhibition at 100 mg/kg, ip qd for 14 days relative to control; format: functional, U-87MG ATCC; conditions: U-87 MG, 336 h, route intraperitoneal; method in brief: as §5
[31] = tested on: U-87MG ATCC; test: Antitumor activity against human U87MG cells xenografted in nude mouse assessed as tumor growth inhibition at 50 mg/kg, ip qd for 14 days relative to control; format: functional, organism-based; parameters: dose 50 mg/kg; method in brief: as §5
[32] = tested on: Mus musculus; test: Toxicity in human U87MG cells xenografted nude mouse assessed as reduction of body weight at 100 mg/kg, ip qd for 14 days; format: organism-based, U-87MG ATCC; parameters: dose 100 mg/kg, route intraperitoneal; conditions: in vivo, 336 h
[33] = molecular target: Ephrin type-B receptor 2 (Homo sapiens, UniProt P29323); test: Inhibition of EPH-B2; method in brief: as §3
[34] = molecular target: Fibroblast growth factor receptor 1 (Homo sapiens, UniProt P11362); test: Inhibition of FGFR1
[35] = molecular target: T1, Hepatocyte growth factor receptor; test: Inhibition of purified recombinant c-Met at incubated for 30 mins measured after 100 fold dilution

T1 sequence (P08581 whole entry): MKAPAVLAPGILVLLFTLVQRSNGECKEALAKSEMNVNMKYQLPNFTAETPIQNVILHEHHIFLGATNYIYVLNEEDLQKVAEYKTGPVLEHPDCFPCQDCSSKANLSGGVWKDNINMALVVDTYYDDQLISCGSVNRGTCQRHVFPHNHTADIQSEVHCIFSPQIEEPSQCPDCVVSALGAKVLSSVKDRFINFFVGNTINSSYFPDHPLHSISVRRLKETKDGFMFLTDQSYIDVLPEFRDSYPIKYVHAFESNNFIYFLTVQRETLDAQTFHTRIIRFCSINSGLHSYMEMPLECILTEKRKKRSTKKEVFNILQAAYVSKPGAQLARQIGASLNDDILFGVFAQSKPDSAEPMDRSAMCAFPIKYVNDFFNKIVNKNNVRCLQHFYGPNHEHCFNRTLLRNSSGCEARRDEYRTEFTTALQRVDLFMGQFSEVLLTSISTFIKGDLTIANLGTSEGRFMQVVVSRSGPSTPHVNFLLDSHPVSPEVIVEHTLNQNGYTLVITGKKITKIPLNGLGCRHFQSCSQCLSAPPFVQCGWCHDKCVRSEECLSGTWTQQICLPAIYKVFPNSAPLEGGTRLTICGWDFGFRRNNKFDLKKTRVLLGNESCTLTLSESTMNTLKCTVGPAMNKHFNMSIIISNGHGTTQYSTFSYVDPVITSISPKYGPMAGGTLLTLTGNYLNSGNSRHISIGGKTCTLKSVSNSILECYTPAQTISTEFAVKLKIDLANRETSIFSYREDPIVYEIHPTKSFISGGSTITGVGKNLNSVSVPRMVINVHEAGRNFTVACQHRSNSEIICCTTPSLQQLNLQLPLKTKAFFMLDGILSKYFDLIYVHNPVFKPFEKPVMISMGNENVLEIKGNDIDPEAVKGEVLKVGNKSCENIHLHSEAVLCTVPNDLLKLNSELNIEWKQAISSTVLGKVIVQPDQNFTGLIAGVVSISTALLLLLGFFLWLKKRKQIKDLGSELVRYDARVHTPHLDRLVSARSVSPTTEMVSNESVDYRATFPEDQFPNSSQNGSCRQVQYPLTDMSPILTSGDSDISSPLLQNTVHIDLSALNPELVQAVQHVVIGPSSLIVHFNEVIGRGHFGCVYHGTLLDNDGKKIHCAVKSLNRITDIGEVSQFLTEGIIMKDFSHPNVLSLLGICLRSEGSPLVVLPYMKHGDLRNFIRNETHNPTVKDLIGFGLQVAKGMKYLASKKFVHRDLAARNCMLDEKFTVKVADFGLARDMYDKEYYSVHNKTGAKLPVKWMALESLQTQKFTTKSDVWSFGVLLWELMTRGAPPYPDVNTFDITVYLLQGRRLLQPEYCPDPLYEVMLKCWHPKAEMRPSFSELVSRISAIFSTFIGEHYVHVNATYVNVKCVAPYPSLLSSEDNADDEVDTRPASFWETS

IC50 [1]: 0.95 nM | inhibition [2]: Dose-dependent effect | inhibition [3]: Dose-dependent effect | IC50 [4]: 390 nM | clearance [6]: 59.8 mL/min/kg | Cmax [7]: 316 ng/mL | Tmax [8]: 3 h | AUC(0-inf) [9]: 2100 ng·h/mL | IC50 [10]: > 10 µM | IC50 [11]: > 10 µM | IC50 [12]: > 10 µM | IC50 [13]: > 10 µM | IC50 [14]: > 10 µM | IC50 [15]: > 10 µM | IC50 [16]: > 10 µM | inhibition [17]: Active | inhibition [18]: Active | inhibition [19]: Active | inhibition [20]: Active | inhibition [21]: Active | inhibition [22]: Active | inhibition [23]: Active | IC50 [24]: 1000 nM | IC50 [25]: ≥ 50 µM | IC50 [26]: ≥ 50 µM | IC50 [27]: ≥ 50 µM | IC50 [28]: 16 µM | IC50 [33]: > 10 µM | IC50 [34]: > 10 µM | inhibition [35]: inactive
SMILES: CC(=O)N1CCN(c2cnc3cc(C(F)(F)F)cc(NCc4cccc([N+](=O)[O-])c4)c3c2)CC1
IC50 [5]: ≥ 50 µM | inhibition in vivo at 100 mg/kg [29]: 68% | inhibition in vivo at 100 mg/kg [30]: 69% | inhibition [31]: Active | Activity [32]: Non-toxic
